Results on four compounds are retold here after ChEMBL document CHEMBL4308847, “Discovery, Structure-Activity Relationship, and Biological Characterization of a Novel Series of 6-((1 H-Pyrazolo[4,3- b]pyridin-3-yl)amino)-benzo[ d]isothiazole-3-carboxamides as Positive Allosteric Modulators of the Metabotropic Glutamate Receptor 4 (mGlu4)” (J Med Chem, 2018).

Series [1] is described as follows: Fraction unbound in rat plasma after 4 hrs by equilibrium dialysis method. The series is classed as ADME, cell-free. In general terms: In equilibrium dialysis only unbound substance equilibrates across the membrane.
Series [2] can be described thus: Intrinsic clearance in human liver microsomes at 1 uM preincubated for 5 mins followed by NADPH addition measured up to 45 mins by LC-MS/MS analysis. The series is classed as ADME, Microsome. As to conditions: read-out: CLH. A digest of the protocol: (§1)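 Intrinsic and predicted hepatic clearance derived from liver microsome incubations.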
In general terms: Liver microsomes are vesicles of endoplasmic reticulum, rich in cytochrome P450 enzymes.

The nature of series [3]: Intrinsic clearance in rat liver microsomes at 1 uM preincubated for 5 mins followed by NADPH addition measured up to 45 mins by LC-MS/MS analysis. The series is classed as ADME, Microsome. As to conditions: read-out: CLH. In short, it runs like this:
as §1

In series [4] the target is T1, Metabotropic glutamate receptor 4 (Homo sapiens, UniProt Q14833). Nature of the series: Positive allosteric modulation of human mGlu4 receptor expressed in CHO cells co-expressing Gqi5 assessed as increase in glutamate-induced calcium mobilization preincubated for 142 secs followed by EC20 glutamate addition and subsequent EC80 glutamate addition after 147 secs by Fluo-4-AM dye based fluorescence assay. The series is classed as functional, cell-based. In short, it runs like this:
(§2)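 CHO cells expressing human mGlu4 and Gqi5, plated at 30,000 cells/well and grown overnight at 37 °C, 5% CO2. Cells were loaded with 1 μM Fluo-4 AM for 45 min at 37 °C in HBSS/20 mM HEPES/2.5 mM probenecid. Compounds were run as 10-point, 1:3 dilution series. After 142 s, EC20 glutamate was added; 147 s later, EC80 glutamate. Fluorescence was normalized to the maximal glutamate response. EC50 and %Glu Max were fitted by four-parameter logistic, with maximum normalized to PHCCC.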
On the technique in general: Calcium flux is commonly read through the fluorescence of an indicator in the cells.

Series [5] has as its target T1, Metabotropic glutamate receptor 4. Nature of the series: Positive allosteric modulation of human mGlu4 receptor expressed in CHO cells co-expressing Gqi5 assessed as increase in glutamate-induced calcium mobilization preincubated for 142 secs followed by EC20 glutamate addition and measured after 147 secs by Fluo-4-AM dye based fluorescence assay relative to control. The series is classed as functional, cell-based. In short, it runs like this: as §2

The nature of series [6]: Brain to plasma partition coefficient, Kp of the compound in rat administered as iv cassette dose. The series is classed as ADME, organism-based. The following applies: brain and plasma, read-out: Kp. In short, it runs like this: (§3)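 Cassette dosing in male Sprague-Dawley rats (~300 g, n = 1 per experiment), with carotid artery and jugular vein catheters. Animals acclimated about one week with food and water ad libitum. Plasma (ng/mL) and brain (ng/g) levels were measured and Kp calculated.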

Series [7] addresses Metabotropic glutamate receptor 4 (Rattus norvegicus) (UniProt P31423). Nature of the series: Positive allosteric modulation of rat mGlu4 receptor expressed in HEK cells co-expressing GIRK1/2 assessed as increase in glutamate-induced thallium flux preincubated for 140 secs followed by glutamate addition and measured after 2.5 mins by FluoZin-2-AM dye based fluorescence assay relative to control. The series is classed as cell-based. A digest of the protocol:
(§4)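 HEK cells co-expressing rat mGlu4 and GIRK1/2 were loaded for 1 h at room temperature with FluoZin-2 AM (330 nM final) in HBSS/20 mM HEPES pH 7.4. Compound was incubated 140 s, then thallium buffer with or without agonist was added. Reading continued for 2.5 min at room temperature. Potency was fitted by four-parameter logistic.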

The next series deals with T2, Cytochrome P450 1A2 (Homo sapiens, UniProt P05177).
T2 sequence (P05177 whole entry): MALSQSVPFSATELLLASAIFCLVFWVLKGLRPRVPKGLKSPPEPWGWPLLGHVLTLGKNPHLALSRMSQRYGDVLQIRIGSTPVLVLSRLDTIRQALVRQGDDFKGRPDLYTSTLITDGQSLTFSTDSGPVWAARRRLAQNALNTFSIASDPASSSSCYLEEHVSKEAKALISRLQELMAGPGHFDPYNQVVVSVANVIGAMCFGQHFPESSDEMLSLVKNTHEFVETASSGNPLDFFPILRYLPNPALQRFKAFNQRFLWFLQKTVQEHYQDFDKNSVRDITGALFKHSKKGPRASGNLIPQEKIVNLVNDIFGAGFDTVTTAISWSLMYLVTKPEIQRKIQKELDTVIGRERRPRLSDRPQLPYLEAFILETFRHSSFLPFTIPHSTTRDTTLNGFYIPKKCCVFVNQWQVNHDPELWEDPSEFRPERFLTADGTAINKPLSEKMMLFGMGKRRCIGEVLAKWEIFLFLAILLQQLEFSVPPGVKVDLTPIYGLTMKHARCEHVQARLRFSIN
As to the kind of experiment: Inhibition of CYP1A2 in human liver microsomes using phenacetin as substrate preincubated for 15 mins followed by substrate addition and measured after 8 mins by LC-MS/MS analysis. The series is classed as ADME. A digest of the protocol: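 IC50 for CYP1A2 inhibition determined in human liver microsomes using specific probe substrate-metabolite pairs.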

Series [8] deals with Metabotropic glutamate receptor 4 (Rattus norvegicus, UniProt P31423). As to the kind of experiment: Positive allosteric modulation of rat mGlu4 receptor expressed in HEK cells co-expressing GIRK1/2 assessed as increase in glutamate-induced thallium flux preincubated for 140 secs followed by glutamate addition and measured after 2.5 mins by FluoZin-2-AM dye based fluorescence assay. The series is classed as cell-based. A digest of the protocol:
as §4

Series [9] in a line: Drug uptake in rat brain administered as iv cassette dose. The series is classed as ADME, organism-based. As to conditions: in vivo. In short, it runs like this:
as §3

Series [10] can be described thus: Fraction unbound in human plasma after 4 hrs by equilibrium dialysis method. The series is classed as ADME, cell-free.
A short description of series [11]: Plasma concentration in rat administered as iv cassette dose. The series is classed as ADME, organism-based. As to conditions: in vivo. A digest of the protocol: as §3
Series [12] is described as follows: Half life in rat administered as iv cassette dose. The series is classed as ADME, organism-based. The following applies: in vivo. A digest of the protocol:
(§5)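 IV cassette in male Sprague-Dawley rats (~300 g, n = 1 per experiment), cannulated in carotid artery and jugular vein and acclimated about one week. Plasma clearance, Vss, t1/2 and MRT were derived.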

Series [13] can be described thus: Clearance in rat administered as iv cassette dose. The series is classed as ADME, organism-based. As to conditions: in vivo. A digest of the protocol:
as §5

The next series has as its system Rattus norvegicus. As to the kind of experiment: Reversal of haloperidol-induced catalepsy in Sprague-Dawley rat assessed as decrease in latency to remove forepaws from bar at 10 mg/kg, po administered 30 mins prior to test. The series is classed as functional, organism-based. A digest of the protocol: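 Male Sprague-Dawley rats were randomized and given haloperidol 0.75 mg/kg i.p., then 60 min in home cage. Vehicle or compound (10 mg/kg) was given orally 30 min before catalepsy testing, N = 11–12 rats/group. Data analyzed by one-way ANOVA with Dunnett's test versus vehicle + haloperidol.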

Active and inactive are the calls of the source. The calls are words filed in the database; no cut-off is given here. Bounds are passed on as bounds.

T1 sequence (Q14833 whole entry): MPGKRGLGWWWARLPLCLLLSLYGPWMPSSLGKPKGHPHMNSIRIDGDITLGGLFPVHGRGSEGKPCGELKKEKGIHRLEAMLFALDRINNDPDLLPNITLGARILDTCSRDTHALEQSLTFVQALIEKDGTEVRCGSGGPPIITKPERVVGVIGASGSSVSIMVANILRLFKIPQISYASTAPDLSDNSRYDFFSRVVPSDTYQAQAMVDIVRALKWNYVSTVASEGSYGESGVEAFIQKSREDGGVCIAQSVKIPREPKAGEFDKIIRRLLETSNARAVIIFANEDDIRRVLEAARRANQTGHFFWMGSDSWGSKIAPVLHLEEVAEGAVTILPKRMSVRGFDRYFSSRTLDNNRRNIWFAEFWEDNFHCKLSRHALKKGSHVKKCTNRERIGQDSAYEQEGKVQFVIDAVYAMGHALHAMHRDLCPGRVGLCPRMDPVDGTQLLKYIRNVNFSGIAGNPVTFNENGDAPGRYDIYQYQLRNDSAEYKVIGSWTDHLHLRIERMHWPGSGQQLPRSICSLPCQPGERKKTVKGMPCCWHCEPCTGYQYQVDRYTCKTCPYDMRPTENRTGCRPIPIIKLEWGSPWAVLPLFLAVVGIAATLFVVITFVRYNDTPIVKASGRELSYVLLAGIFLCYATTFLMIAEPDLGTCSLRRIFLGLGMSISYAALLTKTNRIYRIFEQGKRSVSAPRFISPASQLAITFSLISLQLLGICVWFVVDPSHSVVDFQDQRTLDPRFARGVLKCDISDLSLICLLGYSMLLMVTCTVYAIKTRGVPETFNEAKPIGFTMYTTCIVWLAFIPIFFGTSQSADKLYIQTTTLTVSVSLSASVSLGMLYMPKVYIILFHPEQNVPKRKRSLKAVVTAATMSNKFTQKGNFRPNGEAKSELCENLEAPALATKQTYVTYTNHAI
Sequence of Metabotropic glutamate receptor 4 (Rattus norvegicus) (P31423 whole entry): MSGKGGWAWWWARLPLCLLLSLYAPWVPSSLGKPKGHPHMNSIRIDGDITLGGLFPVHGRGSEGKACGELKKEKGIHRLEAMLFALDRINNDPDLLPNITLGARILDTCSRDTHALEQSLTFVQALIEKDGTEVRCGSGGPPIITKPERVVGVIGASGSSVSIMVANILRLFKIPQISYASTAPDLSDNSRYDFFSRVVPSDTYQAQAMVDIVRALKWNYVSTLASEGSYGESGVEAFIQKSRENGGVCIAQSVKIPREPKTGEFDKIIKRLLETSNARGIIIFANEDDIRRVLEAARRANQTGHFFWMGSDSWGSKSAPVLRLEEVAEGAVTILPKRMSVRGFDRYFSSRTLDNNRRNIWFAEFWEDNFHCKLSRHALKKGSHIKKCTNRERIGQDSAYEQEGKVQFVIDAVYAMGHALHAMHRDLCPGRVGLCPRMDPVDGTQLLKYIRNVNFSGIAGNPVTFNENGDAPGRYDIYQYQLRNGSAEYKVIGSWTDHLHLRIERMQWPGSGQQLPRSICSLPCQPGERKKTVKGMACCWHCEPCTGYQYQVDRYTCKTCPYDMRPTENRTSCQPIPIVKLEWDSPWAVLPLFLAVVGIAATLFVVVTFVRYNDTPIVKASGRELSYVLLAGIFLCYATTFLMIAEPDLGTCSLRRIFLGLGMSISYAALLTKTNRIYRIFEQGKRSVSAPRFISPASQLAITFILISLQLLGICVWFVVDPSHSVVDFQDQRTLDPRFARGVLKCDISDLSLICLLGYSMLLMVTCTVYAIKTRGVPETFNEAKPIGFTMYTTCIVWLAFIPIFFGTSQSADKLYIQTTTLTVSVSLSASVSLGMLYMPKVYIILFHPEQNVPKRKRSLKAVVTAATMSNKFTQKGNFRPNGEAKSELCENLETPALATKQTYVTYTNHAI
Sequence of Metabotropic glutamate receptor 4 (Rattus norvegicus, UniProt P31423) (P31423 whole entry): as above

`O=C(c1nsc2cc(Nc3n[nH]c4cccnc34)ccc12)N1CCC(F)(F)CC1`: the fraction unbound (in general, free concentration divided by total concentration) at 4 h in [1] stood at 0.029; in series [10], 0.021. Also, the results for the CLint scaled at 1 µM in series [2] and in series [3] were 54 mL/min/kg and 393 mL/min/kg, respectively. Also, the EC50 (in general, the concentration at which the effect is half-maximal) stood at 52.4 nM in [4] and 139 nM in series [8]. Further, the %max in [5] was found to be 71%; in series [7], 103%. In addition, the Kp (as a rule, the ratio of the level in a tissue or fluid to that in plasma or blood) in [6] turned out to be 0.14. Further, the IC50 (as a rule, the concentration needed to halve the response being measured) against Cytochrome P450 1A2 is greater than 30000 nM. This compound gave a Drug uptake in series [9] of 35.5 ng/g. In series [11], this compound displayed a Cp of 249 ng/mL.
For the compound `c1cnc2c(Nc3ccc4c(C5CCCC5)noc4c3)n[nH]c2n1`, the fraction unbound at 4 h in series [1] was 0.008; in series [10], 0.013. The CLint scaled at 1 µM in series [2] came to 42.3 mL/min/kg; in series [3] it was 281 mL/min/kg. In series [12], the half-life (in general, the time in which the quantity being followed falls by half) was 45.9 min. Also, the figures for the EC50 in series [4] and in [8] were 514 nM and 518 nM, respectively. Further, the results for the %max in series [5] and in series [7] were 85.5% and 102%, respectively. Also, in series [6], the Kp was 1.2. The clearance (commonly a measure of how efficiently the substance is removed, as volume per time) in series [13] is 23.2 mL/min/kg. Moreover, on Cytochrome P450 1A2, the IC50 was 3000 nM. In addition, in series [9], the Drug uptake was found to be 145 ng/g. The same compound registered a Cp in series [11] of 117 ng/mL.
With `Fc1ccc(Nc2n[nH]c3cccnc23)cc1Cl`, in the series with Rattus norvegicus, the outcome was Active.
Turning to `O=C(NC1CC(F)(F)C1)c1nsc2cc(Nc3n[nH]c4nccnc34)ccc12`, the results for the fraction unbound at 4 h in [1] and in [10] were 0.007 and 0.004, respectively. Further, the CLint scaled at 1 µM in series [2] is 2.6 mL/min/kg; in series [3], 8.3 mL/min/kg. For the same compound, the EC50 is 26 nM in [4] and 82.2 nM in [8]. Moreover, the %max in series [5] is 68.1%; in series [7], 86.6%. Moreover, in series [6], the Kp was 0.08. Also, the concentration for half-maximal inhibition (IC50) on Cytochrome P450 1A2 is greater than 30000 nM. In [9], the Drug uptake is reported as 55.6 ng/g. The Cp in series [11] came to 690 ng/mL.
